Results: ChEMBL document CHEMBL3352392, “Identification of novel thiadiazoloacrylamide analogues as inhibitors of dengue-2 virus NS2B/NS3 protease” (Bioorg Med Chem, 2014)
Calls of active or inactive are those of the source. No cut-off for these calls is given here.

Assays:
[1] = biological target: Genome polyprotein (dengue virus type 2) (UniProt P12823); experiment: Inhibition of Dengue virus 2 NS2B/NS3 protease using Bz-Nle-Lys-Arg-Arg-AMC as substrate preincubated at 20 uM for 30 mins before substrate addition by fluorescence assay
In short: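 E. coli BL21-expressed DENV2 NS2B-NS3pro, 200 nM, with compound at 20 µM in 50 mM Tris-HCl pH 8.5, 10 mM NaCl, 20% glycerol, 1 mM CHAPS, 37 °C for 30 min. Bz-Nle-Lys-Arg-Arg-AMC added to start. Fluorescence read every 10 s for 5 min (ex 380/em 460 nm). Inhibition rate from maximum reaction rate with versus without compound. Aprotinin 1 µM as positive control.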

Genome polyprotein [2] = biological target: T1, Genome polyprotein (dengue virus type 2, UniProt P12823); experiment: Inhibition of Dengue virus 2 NS2B/NS3 protease using Bz-Nle-Lys-Arg-Arg-AMC as substrate preincubated for 30 mins before substrate addition by fluorescence assay
In short: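 Purified DENV2 NS2B-NS3pro (200 nM; E. coli BL21) mixed with compound at eleven levels, 0.1 nM–200 µM, in pH 8.5 Tris-HCl buffer with 10 mM NaCl, 20% glycerol, 1 mM CHAPS. Preincubated 30 min at 37 °C, then Bz-Nle-Lys-Arg-Arg-AMC added. AMC fluorescence (380/460 nm) followed every 10 s over 5 min. IC50 from the concentration series.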

Genome polyprotein [3] = biological target: T1, Genome polyprotein; experiment: (§1) Binding affinity to Dengue virus 2 NS2B/NS3 protease by SPR assay
In short: (§2)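 DENV2 NS2B/NS3pro purified from E. coli BL21 and amine-coupled onto a CM5 chip in 10 mM sodium acetate, pH 3.95. Compounds serially diluted in HBS (0.01 M HEPES, 0.15 M NaCl, 3 mM EDTA, 0.005% P20, pH 7.4). Biacore 3000 SPR gave the equilibrium KD.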

[4] = biological target: Genome polyprotein (dengue virus type 2) (UniProt P12823); experiment: as §1; in short: as §2

Compound	inhibition [1]	IC50 (Genome polyprotein [2])	Kd (Genome polyprotein [3])	Activity [4]
N#C/C(=C\c1cn(Cc2ccccc2F)c2ccccc12)C(=O)Nc1nnc(SCc2ccccc2)s1	88.9%	3.58 µM	–	–
N#C/C(=C\c1cn(Cc2ccccc2)c2ccccc12)C(=O)Nc1nnc(SCc2ccccc2)s1	79%	4.44 µM	3.59 µM	–
N#C/C(=C\c1cn(Cc2ccc(F)cc2)c2ccccc12)C(=O)Nc1nnc(SCc2ccccc2)s1	86.5%	2.24 µM	2.07 µM	–
Cc1ccccc1CSc1nnc(NC(=O)/C(C#N)=C/c2cn(Cc3ccccc3)c3ccccc23)s1	69.4%	–	–	–
N#C/C(=C\c1cn(Cc2ccccc2)c2ccccc12)C(=O)Nc1nnc(SCc2cccc3ccccc23)s1	50%	–	–	–
N#C/C(=C\c1cn(Cc2ccccc2)c2ccccc12)C(=O)Nc1nnc(C(F)(F)F)s1	76%	10.1 µM	9.27 µM	–
N#C/C(=C\c1cn(Cc2ccccc2)c2ccccc12)C(=O)Nc1nnc(SCc2ccc(Cl)cc2)s1	63.4%	–	–	–
N#C/C(=C\c1cn(Cc2ccc(C(F)(F)F)cc2C(F)(F)F)c2ccccc12)C(=O)Nc1nnc(SCc2ccccc2)s1	54.1%	–	–	–
COc1ccc(CSc2nnc(NC(=O)/C(C#N)=C/c3cn(Cc4ccccc4)c4ccccc34)s2)cc1	76.3%	3.44 µM	–	–
N#C/C(=C\c1cn(Cc2ccccc2)c2ccccc12)C(=O)Nc1nnc(SCc2ccc(Br)cc2)s1	65.8%	–	–	–
N=C1/C(=C/c2cn(Cc3ccccc3)c3ccccc23)C(=O)N=C2SC(SCc3ccccc3)=NN12	72%	6.09 µM	–	–
N#C/C(=C\c1cn(Cc2ccccc2)c2ccccc12)C(=O)Nc1nnc(SCc2ccccc2Cl)s1	63.5%	–	–	–
O=C(/C=C/c1cn(Cc2ccccc2)c2ccccc12)Nc1nnc(C(F)(F)F)s1	–	–	–	inactive
N#C/C(=C\c1cn(Cc2ccccc2)c2ccccc12)C(=O)Nc1nnc(SCc2ccc(F)cc2)s1	83.4%	3.72 µM	–	–
N#C/C(=C\c1cn(Cc2ccccc2C#N)c2ccccc12)C(=O)Nc1nnc(SCc2ccccc2)s1	85.8%	2.86 µM	–	–
N#C/C(=C\c1cn(Cc2ccc(C(F)(F)F)cc2)c2ccccc12)C(=O)Nc1nnc(SCc2ccccc2)s1	45.9%	–	–	–
